High-throughput results deposited in PubChem by Broad Institute.
In the library only some 2.6% were active in any assay of this set; here they are far more common.
SR-BI DiI inh: blocks mouse SR-BI lipid uptake from DiI-HDL. Q61009. ldlA[mSR-BI] CHO cells, DiI-HDL uptake fluorescence, 3 h. inhibition, % at 12.5 µM. hit rate 0.96% among 320,000;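 active means mean replicate inhibition of at least 70% and a set share of replicates each scoring 70 or more; inconclusive means meets just one of the two criteria; inactive means fails both criteria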
Target sequence (Q61009 whole entry, looked up): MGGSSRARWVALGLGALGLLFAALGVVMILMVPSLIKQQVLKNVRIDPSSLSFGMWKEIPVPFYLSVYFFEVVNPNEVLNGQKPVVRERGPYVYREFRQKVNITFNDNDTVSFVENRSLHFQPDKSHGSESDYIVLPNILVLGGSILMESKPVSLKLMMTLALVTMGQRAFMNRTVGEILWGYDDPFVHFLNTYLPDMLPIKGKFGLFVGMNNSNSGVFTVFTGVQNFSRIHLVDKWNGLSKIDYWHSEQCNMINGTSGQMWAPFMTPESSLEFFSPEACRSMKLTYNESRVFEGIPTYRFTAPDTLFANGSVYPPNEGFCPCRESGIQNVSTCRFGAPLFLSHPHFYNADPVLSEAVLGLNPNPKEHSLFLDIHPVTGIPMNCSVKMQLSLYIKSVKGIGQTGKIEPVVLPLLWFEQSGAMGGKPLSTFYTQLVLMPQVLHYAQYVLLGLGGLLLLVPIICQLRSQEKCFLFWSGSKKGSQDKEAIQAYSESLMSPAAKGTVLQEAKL
PvdQ acylase: blocks Pseudomonas aeruginosa PvdQ acylase activity | purified PvdQ acylase, fluorescence plate reader | inhibition, % at 10 µM | hit rate 0.063% among 340,000 | AID 488965; in the data active means inhibition above about 30%, passing the limit was not always enough; inconclusive means no clear call, values can overlap the other calls
rRNA inh HTS: inhibitors of bacterial rRNA selective over humanized ribosomes; E. coli WT GFP vs humanized-ribosome RFP mutants, fluorescence, 24 h; stronger effect = lower value; DMSO median 0, no signal -100; GFP signal change (wild-type ribosome), % (test concentration not listed); hit rate 1.6% among 350,000; AID 720706;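 active means significant combined selectivity score with lowered wild-type GFP, culture density cut under 30%, mutant RFP and density less affected; inactive means any of these conditions unmet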
dFosB act-1: activators of mouse delta FosB homodimer | activation, % at 25 µM | hit rate 0.99% among 340,000 | purified delta FosB, TAMRA-CDK5 oligo fluorescence polarization; percent of positive-control signal above neutral wells | AID 493131 | P13346;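 active means mean activation above about 17%, with every replicate also reaching it, limit read from the data, passing the limit was not always enough; inconclusive means only one of the two conditions met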
XiGFP reactiv: X-chromosome reactivation activator; XiGFP mouse fibroblasts, % GFP-positive cells imaging, 3 d; cells co-treated with 5-aza-dC sensitizer; scaled so ellipticine positive control = 100%; activation, % at 7.58 µM; hit rate 0.055% among 360,000;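 active means mean normalized replicate activation at least 10% and every replicate at or above 10%; inconclusive means only one of the two criteria met; inactive means mean below 10% and not all replicates reach 10%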
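System: 68-5-11 XiGFP fibroblast line | Buffer or medium: DMEM containing 5-aza-dC | Compound: Single point | Times: Compounds 3 days, fix/stain 15 min at room temperature | Benchmarks: Positive control ellipticine, 6 µM final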
SR-BI uptake up: enhances SR-BI lipid uptake from DiI-HDL. hit rate 0.096% among 320,000. CHO ldlA[mSR-BI] cells, DiI-HDL uptake fluorescence, 3 h; 100 = double the neutral-control signal. activation, % at 12.5 µM;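 active means mean replicate activation of at least 60% and every replicate at or above 60%; inconclusive means mean or all-replicate condition met, but not both; inactive means mean below 60% and not all replicates reaching 60%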
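Assay system: LDL receptor-deficient CHO ldlA cells overexpressing murine SR-BI / Medium: BSA-supplemented, HEPES-buffered Ham's F12, pH 7.4 / Probe or stimulus: DiI-labelled HDL at 10 µg/mL final / Timing: compound with DiI-HDL co-incubation, 3 h at 37 °C / Technique: bottom-read cell fluorescence after medium removal, ex 550/em 595 nm / Measure: HDL uptake via cellular fluorescence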
dFosB act-2: enhances mouse delta FosB homodimer binding to DNA. shares compounds with dFosB act-1. purified delta FosB, TAMRA-CDK5 oligo fluorescence polarization; normalised: neutral wells 0, positive control 100. activation, % at 24.9 µM. 2,400 tested, under 10 active. AID 588690;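 active means highest replicate activation at or above 34% and every replicate reaching that threshold; inconclusive means meets only one of the two criteria; inactive means meets neither criterion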;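 further: higher polarization means more probe DNA bound by delta FosB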
Large screens that a line does not name were inactive (follow-up assays come after a bar, where shown).

COc1ccc(NC(=O)Cn2nnc(C(=O)NCc3cccs3)c2N)cc1Cl	dFosB act-1 35 | dFosB act-2 inactive
Cc1ccccc1NNC(N)=S	none
CN(c1ccccc1)S(=O)(=O)c1nnc(NC(=O)COc2ccccc2F)s1	dFosB act-1 33 | dFosB act-2 inactive
S=c1[nH]nc(C2(c3ccccc3)CCCC2)o1	none (no result: SR-BI DiI inh, SR-BI uptake up)
Nc1c(C(=O)NCc2cccs2)nnn1CC(=O)Nc1cccc(Cl)c1	dFosB act-1 21 (no result: rRNA inh HTS) | dFosB act-2 inactive
COc1ccc2c3c([nH]c2c1)[C@H](CO)N(C(C)=O)CC31CCN(C(=O)Nc2c(C)noc2C)CC1	none (no result: SR-BI DiI inh, PvdQ acylase, dFosB act-1, SR-BI uptake up)
C[C@@H]1CCCCO[C@@H](CN(C)C(=O)CCCN(C)C)[C@H](C)CN([C@H](C)CO)C(=O)c2cc(NC(=O)Nc3ccccc3)ccc2O1	none (no result: SR-BI DiI inh, PvdQ acylase, dFosB act-1, SR-BI uptake up)
O=C(COc1ccc2ccccc2c1)NNC(=O)Nc1ccc(F)cc1F	none
CC(=O)NC(=S)Nc1ccc(NC(=O)COc2ccc(Cl)cc2Cl)cc1	dFosB act-1 73 (no result: rRNA inh HTS, XiGFP reactiv) | dFosB act-2 inactive
Cc1cc(NC(=O)CSc2nc3ccccc3c(=O)n2Cc2ccc(F)cc2)no1	dFosB act-1 42 (no result: rRNA inh HTS, XiGFP reactiv) | dFosB act-2 inactive
Cc1ccc(S(=O)(=O)N2CCN(C(=O)COC(=O)/C=C/c3ccc([N+](=O)[O-])cc3)CC2)c(C)c1	dFosB act-1 24 | dFosB act-2 inactive
CCc1ccc2nc(N(CCCN(C)C)C(=O)c3ccc(S(=O)(=O)N4CCc5ccccc5C4)cc3)sc2c1	rRNA inh HTS -25, dFosB act-1 47 | dFosB act-2 inactive
Cc1cccc(NC(=O)Cn2nnc(C(=O)Nc3ccc(F)c(Cl)c3)c2N)c1	dFosB act-1 90 | dFosB act-2 inactive
CN(C)CCCN(C(=O)c1ccc(S(=O)(=O)N(C)C2CCCCC2)cc1)c1nc2ccc(Br)cc2s1	dFosB act-1 22 | dFosB act-2 inactive
CCNC(=O)[C@H]1[C@H](CO)[C@H]2Cn3c(ccc(-c4cccc(OC)c4)c3=O)[C@H]2N1S(C)(=O)=O	none (no result: SR-BI DiI inh, PvdQ acylase, dFosB act-1, SR-BI uptake up)
COc1ccc(/C=N/NC(=O)C2c3ccccc3-c3ccccc32)cc1	dFosB act-1 22 | dFosB act-2 inactive
COc1ccc(N(C(=O)c2snc(C(N)=O)c2N)C(C(=O)NC2CCCC2)c2ccc(F)cc2)c(OC)c1 (stereo not given)	dFosB act-1 32 | dFosB act-2 inactive
Cc1cccc(NC(=O)c2cc3c(=O)n4ccccc4nc3s2)c1	dFosB act-1 16 | dFosB act-2 inactive
CCOc1ccc(-n2cc(C(=O)Nc3cccc(Cl)c3)c3cc(OC)c(OC)cc3c2=O)cc1	dFosB act-1 29 (no result: rRNA inh HTS, XiGFP reactiv) | dFosB act-2 inactive
Cc1ccc(-n2nc3c(N4CCC(C(=O)N5CCCCCC5)CC4)nnc(C)c3c2C)cc1	none (no result: rRNA inh HTS, XiGFP reactiv)
Cc1ccccc1N1C(=O)c2cccc3c(N(C)CCO)ccc(c23)C1=O	none (no result: rRNA inh HTS, XiGFP reactiv)
CC(C)(C)c1ccc(C(=O)NNC(=O)c2ccccc2Br)cc1	none (no result: rRNA inh HTS, XiGFP reactiv)
CCCCCCCC(=O)Nc1ccc(C(=O)N/N=C/c2cccc([N+](=O)[O-])c2)cc1	SR-BI DiI inh 87, dFosB act-1 20 (no result: rRNA inh HTS, XiGFP reactiv) | dFosB act-2 inactive
Cc1cccc(C)c1NC(=O)CCCn1nc(C)c2c(C)n(-c3ccccc3)nc2c1=O	dFosB act-1 19 | dFosB act-2 inactive
CCCC#Cc1ccc([C@@H]2[C@@H](CO)N3CCCCN(C(=O)c4ccc5c(c4)OCO5)C[C@@H]23)cc1	none (no result: SR-BI DiI inh, PvdQ acylase, dFosB act-1, SR-BI uptake up)
O=C(/C=C/[C@H]1O[C@@H](n2cnc3c(NC(=O)c4ccccc4)ncnc32)[C@H](O)[C@@H]1O)NCCCc1ccccc1	none (no result: SR-BI DiI inh, PvdQ acylase, dFosB act-1, SR-BI uptake up)
N#C/C(=C(/O)COC(=O)c1ccc2c(c1)OCCO2)c1nc2ccccc2[nH]1	dFosB act-1 39 (no result: rRNA inh HTS, XiGFP reactiv) | dFosB act-2 inactive
CN(C(=O)/C=C/c1ccc([N+](=O)[O-])s1)c1ccccc1	none
Cc1ccc(O)c(C(=O)c2cc(C#N)c3nc4ccccc4n3c2)c1	dFosB act-1 24 | dFosB act-2 inactive
O=C(c1ccc(Cl)cc1)C1CCN(C(=O)NC2CCCCC2)CC1	none (no result: rRNA inh HTS, XiGFP reactiv)
CC(=O)c1ccc(NC(=O)c2ccc(-n3cnnn3)cc2)cc1	dFosB act-1 24 | dFosB act-2 inactive
CCc1noc(C)c1C(=O)N1CCN(c2ccc([N+](=O)[O-])cc2)CC1	none (no result: SR-BI DiI inh, PvdQ acylase, dFosB act-1, SR-BI uptake up)
CCc1ccc(NC(=O)CSc2nc3ncc(Br)cc3[nH]2)cc1	dFosB act-1 19 | dFosB act-2 inactive
COc1ccc(/C=C(\NC(=O)c2ccccc2)C(=O)N2CCN(C)CC2)cc1	none
COc1ccc(NS(=O)(=O)c2cccc(C(=O)N/N=C/c3ccc4c(c3)OCCO4)c2)cc1	dFosB act-1 25 | dFosB act-2 inactive
O=C(NCCCSc1ccccc1)c1cccnc1	none
CN(c1ccccc1)S(=O)(=O)c1nnc(NC(=O)COc2ccccc2)s1	dFosB act-1 20 | dFosB act-2 inactive
CCOc1ccccc1NC(=O)c1cc(C(=O)c2cc(Br)ccc2O)coc1=N	dFosB act-1 33 | dFosB act-2 inactive
O=C(O)c1ccccc1C(=O)c1ccc2oc(=O)[nH]c2c1	none
COc1ccc(C(NC(=O)c2cccnc2)c2cc(Cl)c3cccnc3c2O)cc1OC (stereo not given)	none (no result: rRNA inh HTS, XiGFP reactiv)
COc1ccc(-c2cc3nc4ccccc4n3c(N)c2C#N)cc1	dFosB act-1 19 (no result: SR-BI DiI inh, SR-BI uptake up) | dFosB act-2 inactive
Cc1ccc2ccccc2c1C(O)c1ncc(-c2ccccc2F)[nH]1 (stereo not given)	none (no result: SR-BI DiI inh, PvdQ acylase, dFosB act-1, SR-BI uptake up)
COc1ccc(/C=C2\SC(=O)N(CC(=O)NC3C=CS(=O)(=O)C3)C2=O)cc1 (stereo not given)	dFosB act-1 41 | dFosB act-2 inactive
O=C(C[C@@H]1C[C@@H]2c3cc(NC(=O)CC4CC4)ccc3O[C@@H]2[C@H](CO)O1)NCc1ccncc1	none (no result: SR-BI DiI inh, PvdQ acylase, dFosB act-1, SR-BI uptake up)
Cc1noc(C)c1C(=O)N(C)C[C@@H]1OCc2ccccc2-c2ccccc2C(=O)N([C@@H](C)CO)C[C@H]1C	none (no result: SR-BI DiI inh, PvdQ acylase, dFosB act-1, SR-BI uptake up)
Nc1cc(C(=O)N/N=C/c2cccc([N+](=O)[O-])c2)n[nH]c1=O	dFosB act-1 18 | dFosB act-2 inactive
COCCOC(=O)c1[nH]c2c(c1C)C(=O)CC(c1cccs1)C2 (stereo not given)	none (no result: SR-BI DiI inh, SR-BI uptake up)
CC(=O)NC1=NN(C(C)=O)C(c2ccccc2)S1 (stereo not given)	none
CCOC(=O)N1CCC(N2C(=O)c3ccc(C(=O)NCCOC)cc3C2=O)CC1	none
COc1ccc(CCn2c(SCC(=O)Nc3cc(C)on3)nc3ccsc3c2=O)cc1OC	dFosB act-1 23 (no result: rRNA inh HTS, XiGFP reactiv) | dFosB act-2 inactive
COc1ccc(/C=C2\SC(=O)N(CC(=O)NNC(=O)c3ccccc3O)C2=O)cc1	dFosB act-1 67 | dFosB act-2 inactive
c1ccc(-c2csc(-c3cccnc3)n2)cc1	none
CC(=O)c1ccc(NC(=O)C2CCCN(S(=O)(=O)c3ccc(-n4cnnn4)cc3)C2)cc1 (stereo not given)	none
CCC1CCc2sc(C(=O)NC3CCN(Cc4ccccc4)CC3)cc2C1 (stereo not given)	dFosB act-1 29 | dFosB act-2 inactive
C[C@H](CO)N1C[C@H](C)[C@@H](CN(C)CC2CC2)Oc2ccc(NC(=O)CCN3CCOCC3)cc2CC1=O	none (no result: SR-BI DiI inh, PvdQ acylase, dFosB act-1, SR-BI uptake up)
